M1 PAM – positive allosteric modulators of human M1 muscarinic receptor | P11229 | CHO-K1 hM1, Fluo-8 calcium fluorescence, ACh EC20; 0% = ACh EC20, 100% = maximal ACh | activation, % at 3 µM | 0.088% of 360,000 active; in the data active = activation above about 19%, passing the limit was not always enough
Target sequence (P11229 whole entry, looked up): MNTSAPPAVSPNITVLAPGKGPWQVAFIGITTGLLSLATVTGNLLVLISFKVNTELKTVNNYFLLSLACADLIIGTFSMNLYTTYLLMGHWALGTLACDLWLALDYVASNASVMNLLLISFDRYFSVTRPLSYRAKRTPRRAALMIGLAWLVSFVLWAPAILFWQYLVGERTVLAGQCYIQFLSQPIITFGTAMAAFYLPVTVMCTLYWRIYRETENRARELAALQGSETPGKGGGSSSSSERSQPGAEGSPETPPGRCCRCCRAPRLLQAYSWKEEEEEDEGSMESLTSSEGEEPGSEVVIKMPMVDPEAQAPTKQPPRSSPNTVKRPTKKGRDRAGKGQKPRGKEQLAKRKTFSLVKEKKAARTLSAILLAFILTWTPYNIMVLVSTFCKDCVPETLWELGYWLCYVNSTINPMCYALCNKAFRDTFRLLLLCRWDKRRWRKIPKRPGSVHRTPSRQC
CHRM1 antagonist – human CHRM1 antagonism | P11229 | CHO-K1 hM1, Fluo-8 calcium fluorescence, ACh EC80 antagonist | inhibition, % at 3 µM | 1.3% of 360,000 active | AID 588852;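 active = percent inhibition above its own plate's cutoff, namely the mean of that plate's compound wells plus 3 SD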;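 note: peak over basal fluorescence ratio during 140 s after agonist addition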
M1 ag – agonists of human M1 muscarinic receptor; 0.33% of 360,000 active; P11229; CHO-K1 hM1, Fluo-8 calcium fluorescence, agonist mode; 0% DMSO, 100% acetylcholine EC100; AID 588814; activation, % at 3 µM;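 active = activation above the run's mean compound activation plus 3 SD, cut at about 16% in these data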;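 note: peak over basal fluorescence ratio within a 140 s kinetic read after compound addition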
TAAR1 antag – antagonists of human TAAR1; inhibition, % at 3 µM; CHO RD-HGA16 TAAR1, Fluo-8 calcium fluorescence, antagonist; Q96RJ0; 1.5% of 360,000 active;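 active = inhibition above a per-plate cutoff, the mean inhibition of test compounds on that plate plus 3 SD, cut at about 49% in these data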
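Test system – hTAAR1-expressing CHO RD-HGA16 cells, Gα16-coupled · Also added – β-PEA at EC80 concentration, post-compound challenge · Compound – 3 µM, single point · Incubation – dye loading 75 min at 37 °C, then 30 min room temperature · Measured by – Fluo-8 intracellular calcium dye fluorescence, real-time kinetic reads · Benchmarks – vehicle and agonist controls · Replicates – singlicate, one well per test compound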
TAAR1 ag – human TAAR1 agonism. activation, % at 3 µM. 0.99% of 360,000 active. AID 624467. CHO RD-HGA16 TAAR1, Fluo-8 calcium fluorescence; vehicle wells 0%, saturating PEA agonist 100%;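 active = activation above the mean activation of all test compounds in the run plus 3 SD, cut at about 38% in these data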
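Assay system: CHO-derived RD-HGA16 cells with stable Gα16 and human TAAR1; timing: 17-24 h seeding, 75 min 37 °C dye, 30 min RT; read-out: % activation from peak over basal fluorescence ratio, DMSO-to-PEA scaled; measured by: kinetic Fluo-8 calcium fluorescence; benchmarks: low control DMSO, high control PEA (EC100); doses: 3 µM single concentration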
Of the large screens only hits and unclear results are named; the others gave an inactive call. In the library only some 3.4% were active in any assay of this set; here they are far more common.

Cc1ccc(CN2CCC(CNC(=O)C3CCCN(c4ncnc5c4nc4n5CCCCC4)C3)CC2)cc1 (stereo unspecified)	CHRM1 antagonist 97.3
O=C(CCNC(=O)c1ccco1)NNC(=O)c1ccc(Br)cc1	none
S=C(NCc1cccs1)Nc1cccc(Cl)c1	none (no result: TAAR1 antag, TAAR1 ag)
C[C@H](CO)NC(=O)c1nc[nH]c1C(=O)N[C@H](C)c1ccccc1	none
COc1ccc2c(c1OC)C(=O)OC2	none
O=C1NC(=O)C2(N1)C(=O)c1cccc3cccc2c13 (stereo unspecified)	M1 ag 49
NNC(=O)c1ccc(N2CCc3ccccc32)c([N+](=O)[O-])c1	TAAR1 antag 55
COc1cccc(/C=N/NC(=O)c2cc(-c3ccccn3)nc3ccccc23)c1O	CHRM1 antagonist 37
COc1ccc(-c2cc(C(=O)NNC(=O)c3csc(N4CCOCC4)n3)c3ccccc3n2)cc1OC	TAAR1 antag 57.9
Cc1ccc2oc(=O)c3cc(C(=O)NCCCN4CCC(C)CC4)sc3c2c1	none (no result: M1 PAM, CHRM1 antagonist, M1 ag)
C[N+]1(CCn2ccc3ccccc32)CCCCC1	CHRM1 antagonist 42
COC(=O)C[C@@H]1CC[C@H](NS(=O)(=O)c2cccc(F)c2)[C@@H](CO)O1	none (no result: M1 PAM, CHRM1 antagonist, M1 ag)
Cc1cccc(N2C(=O)c3cccc4c(N(C)CCO)ccc(c34)C2=O)c1	M1 ag 23 (no result: TAAR1 antag, TAAR1 ag)
CCCCCSc1nnc(N)s1	M1 PAM 27
O=C(Nc1ccc(F)cc1)c1oc2ccccc2c1NC(=O)C1CC1	none
CNC(=O)CSc1nnc(-c2ccco2)n1-c1ccccc1OC	M1 PAM 25
CCC(=O)c1ccc(OCC(O)CN2CCN(C(c3ccccc3)c3ccccc3)CC2)cc1 (stereo unspecified)	CHRM1 antagonist 69.7
Cc1ccc(Cl)cc1N1CCN(c2cccc[n+]2C)CC1	CHRM1 antagonist 48
COc1ccc(-c2c[n+]3c(n2-c2ccccc2)SCC3)cc1	CHRM1 antagonist 62.4
CCOC(=O)C1CCC(CNCc2ccccc2C)CC1 (stereo unspecified)	CHRM1 antagonist 52.7
O=C(NC(=S)NNC(=O)[C@H]1C[C@@H]1c1ccccc1)c1ccc(F)cc1	TAAR1 antag 63, TAAR1 ag 41
Cc1nn(CC(=O)Nc2ccc3c(c2)nc(CCN2CCCCC2)n3C)c(=O)c2ccccc12	CHRM1 antagonist 40
COc1ccc2[nH]c3c(c2c1)CCN1C(=O)C(CC(=O)NCCCn2ccnc2)C[C@H](C(=O)N2CCCCC2)[C@@]31C (stereo partly specified)	none
CC(C)(C)c1ccc(S(=O)(=O)N2CCN(C(=O)C(=O)c3cccc(C(F)(F)F)c3)CC2)cc1	none (no result: M1 PAM, CHRM1 antagonist, M1 ag)
CCn1c(-c2ccc(-c3ccccc3)cc2)c[nH]c1=S	CHRM1 antagonist 48
CCc1nc2ccc(C(=O)Nc3ccc(C(N)=O)cc3)cn2c1N(C)CCC(C)C	TAAR1 ag 43
COC(=O)C1=C(C)N(Cc2ccc(C(F)(F)F)cc2)C(=NCc2ccc(C(F)(F)F)cc2)NC1c1ccc(F)cc1 (stereo unspecified)	none (no result: M1 PAM, CHRM1 antagonist, M1 ag)
O=C(/C=C/c1cccc(Cl)c1)c1ccc([N+](=O)[O-])o1	TAAR1 ag 57.4
CC(C)/C=C1\CC/C(=C\c2ccc(N(C)C)cc2)C1=O	CHRM1 antagonist 46, M1 ag 52, TAAR1 antag 72, TAAR1 ag 57
C[C@H]1CN([C@@H](C)CO)C(=O)c2c(c3ccccc3n2C)-c2ccccc2CO[C@H]1CN(C)C(=O)Nc1cccc(F)c1	none (no result: M1 PAM, CHRM1 antagonist, M1 ag)
C=CCNc1cccc2c1S(=O)(=O)N[C@@H](C)CO2	none (no result: M1 PAM, CHRM1 antagonist, M1 ag)
CC1=CC(=C(C#N)C#N)C=C(C)N1Cc1ccccc1	none
O=C(Nc1ccn(CCCN2CCN(Cc3ccc(F)cc3)CC2)c(=O)n1)OCc1ccccc1	CHRM1 antagonist 39
CN(c1ccccc1)S(=O)(=O)c1cccc(NC(=O)c2cccc(C#N)c2)c1	TAAR1 antag 66.0
O=C(NN=Cc1ccc(F)cc1)c1cccc(S(=O)(=O)N2CCCC2)c1	CHRM1 antagonist 35.6
CCCCn1nnnc1C(c1cc2ccccc2o1)N1CCCC1 (stereo unspecified)	none (no result: M1 PAM, CHRM1 antagonist, M1 ag)
CCCC[C@@H]1CNCCN1CCc1cc(C(F)(F)F)cc(C(F)(F)F)c1	CHRM1 antagonist 33.6
Cc1cccc(N2C(=O)c3cccc4cccc(c34)C2=O)c1	none
Cc1cc(C)cc(OCC(=O)NNC(=O)c2cc3ccccc3o2)c1	none
O=[N+]([O-])c1cc(S(=O)(=O)N2CCCCCC2)ccc1Cl	none
CCN(C(=O)COc1cc(=O)n(CC)c2ccccc12)c1cc(Cl)ccc1OC	TAAR1 antag 49
O=C(CN1C(=O)C2C3C=CC(C3)C2C1=O)NCCC1=CCCCC1 (stereo unspecified)	none
COc1ccccc1-n1c(-c2ccccc2)c[n+]2c1CCc1ccccc1-2	CHRM1 antagonist 59
CCCCCCC12C(=Cc3cc4c(cc31)OCCO4)c1cc(OC)c(OC)cc1C(CC(=O)O)N2C(=O)OC (stereo unspecified)	none (no result: M1 PAM, CHRM1 antagonist, M1 ag)
Cc1cc(OCC(=O)OCC(=O)N(Cc2ccccc2)C(C)(C)C)ccc1Cl	none
CCOC(=O)[C@]12CCCC=C1N(CCc1ccc(OC)c(OC)c1)C(=O)[C@H](CC(=O)NCCc1ccccc1OC)C2	TAAR1 ag 46 (no result: M1 PAM, CHRM1 antagonist, M1 ag)
NC(=O)c1ccsc1NC(=O)COC(=O)Cc1cccc2ccccc12	CHRM1 antagonist 40.0, TAAR1 antag 73.3
COc1ccc2c3c(cccc13)C(=O)CC2	M1 ag 119
CC(c1nc2ccccc2n1Cc1ccccc1)n1c(-c2cnccn2)nc2ccccc21 (stereo unspecified)	none (no result: M1 PAM, CHRM1 antagonist, M1 ag)
Cc1onc(-c2c(F)cccc2Cl)c1C(=O)Nc1cc(S(=O)(=O)N2CCCCC2)ccc1O	CHRM1 antagonist 47.2
COc1ccc(S(=O)(=O)Nc2ccc3c(c2)C(=O)N([C@H](C)CO)C[C@H](C)[C@@H](CN(C)C(=O)Nc2c(C)noc2C)O3)cc1	none
COc1ccc(/C=N/NC(=O)c2cccc(NC(=O)c3ccccc3Cl)c2)cc1	none
COC(=O)C1=C(C)NC(=S)NC1c1cccc(OC)c1 (stereo unspecified)	none (no result: M1 PAM, CHRM1 antagonist, M1 ag)
COCCn1nnnc1C(c1cccc(OC)c1OC)N1CCN(C2CCCCC2)CC1 (stereo unspecified)	M1 PAM 24
O=C(c1ccccc1Cl)N1CCSCCS1(=O)=O	none (no result: M1 PAM, CHRM1 antagonist, M1 ag)

Source: PubChem (The Scripps Research Institute Molecular Screening Center)
